Bioassay records deposited in PubChem BioAssay by several laboratories.
Compounds with a hit are over-represented: about 1.8% of the library has one in this group of screens.
NR2E3 ag-1 – activates human photoreceptor nuclear receptor NR2E3; 320,000 compounds, 0.12% hits; GST-NR2E3/biotin-RetCOR TR-FRET, 1536-well; Q9Y5X4; inhibition of corepressor binding, % at 4.78 µM;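 active means percent inhibition above the cutoff of mean plus 3 SD of all tested compounds, set per screening campaign, cut at about 20% in these data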;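 further: 0% = DMSO wells and 100% = biotin wells as full block of FRET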
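Material – GST-tagged NR2E3 plus biotinylated RetCOR corepressor · Quantity – NR2E3 fusion 1.35 nM · Times – 5 h incubation at 4 °C · Medium – pH 7.5 Tris-based buffer · Technique – TR-FRET, Eu(K)-anti-GST donor, streptavidin-D2 acceptor, ex 340, em 617/671 nm · Benchmarks – high control biotin, low control 0.6% DMSO · Format – 1536-well plates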
Rev-erbA mod – modulators of human Rev-erb alpha DNA binding; P20393; Rev-erbα–FITC-DNA binding, fluorescence polarization, 90 min; activity, % at 10 µM; 370,000 compounds, 0.79% hits;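 active means activity above about 14%, limit read from the data; passing the limit was not always enough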;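 further: 0% = DMSO wells with 35 nM protein and 100% = DMSO wells with 750 nM protein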
Target sequence (P20393 whole entry, looked up): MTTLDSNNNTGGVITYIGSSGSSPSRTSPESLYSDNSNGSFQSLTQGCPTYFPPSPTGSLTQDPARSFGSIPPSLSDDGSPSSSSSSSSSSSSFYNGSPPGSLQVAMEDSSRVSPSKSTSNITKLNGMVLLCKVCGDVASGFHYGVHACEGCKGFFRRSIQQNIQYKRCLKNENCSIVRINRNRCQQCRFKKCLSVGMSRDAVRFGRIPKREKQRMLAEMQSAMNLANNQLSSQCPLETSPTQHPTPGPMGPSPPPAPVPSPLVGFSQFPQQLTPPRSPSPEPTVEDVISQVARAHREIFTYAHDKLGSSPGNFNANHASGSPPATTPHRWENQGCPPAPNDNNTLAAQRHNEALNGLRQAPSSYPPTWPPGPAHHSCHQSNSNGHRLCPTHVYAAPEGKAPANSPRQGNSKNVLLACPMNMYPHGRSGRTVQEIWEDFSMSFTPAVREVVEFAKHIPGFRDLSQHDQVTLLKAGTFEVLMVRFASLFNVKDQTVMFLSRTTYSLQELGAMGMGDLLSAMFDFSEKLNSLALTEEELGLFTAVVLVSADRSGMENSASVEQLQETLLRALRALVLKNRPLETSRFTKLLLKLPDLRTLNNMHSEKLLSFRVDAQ
PG9 Ab binder – binds the HIV-1 gp120 antibody PG9. TR-FRET gp120-PG9 antibody binding. inhibition, % at 6.7 µM. 360,000 compounds, 0.43% hits. AID 624416; in the data active means inhibition above about 8.5%
NR2E3 ag-2 – agonists of human NR2E3 nuclear receptor; Q9Y5X4; CHO-S Gal4-NCOR/VP16-NR2E3 two-hybrid, luciferase; inhibition of corepressor binding, % at 3.98 µM; 360,000 compounds, 0.35% hits; AID 602229;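 active means inhibition above the mean of all tested compounds plus 3 SD, cut at about 70% in these data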;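 further: 0% = DMSO with NR2E3 transfected cells and 100% = cells lacking NR2E3 construct; higher means lower luciferase signal from less NR2E3 corepressor binding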
GalR3 antag – human GalR3 antagonism; O60755; HEK293 GalR3-CNG cAMP membrane potential fluorescence; galR3 body fused to GalR1 C-terminus; inhibition, % at 3 µM; 360,000 compounds, 0.44% hits;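 active means inhibition above the screen-wide average plus 3 SD, cut at about 13% in these data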;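 further: forskolin and galanin both at EC90 stimulate the cells; cAMP rise reported by CNG channel membrane potential dye signal; 0% = forskolin plus galanin with DMSO and 100% = forskolin alone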
NR1D1 mod conf – Rev-erb alpha (human) modulation, hit confirmation | shares compounds with Rev-erbA mod | Rev-erb alpha FITC-DNA binding, fluorescence polarization, 90 min | activation, % at 25 µM | 3,000 compounds, 61% hits | AID 1259319;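 active means activation at or above a set limit, or at least 3 SD above the negative control mean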;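 further: 0% = 35 nM protein with DMSO and 100% = 750 nM protein high control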
RORg counter – RORgamma DNA-binding activity, dose-response counter-screen. IC50, µM. AID 1259320. shares compounds with Rev-erbA mod. 910 compounds, 8% hits. purified RORgamma protein-FITC-DNA binding, fluorescence polarization;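 active means Compounds whose fitted half-maximal concentration for disrupting protein-DNA binding is below 10 micromolar; the record names Rev-erb in its text, so the target is in doubt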
An asterisk follows results filed as active; i = inactive; · = no result given.

SMILES	NR2E3 ag-1	Rev-erbA mod	PG9 Ab binder	NR2E3 ag-2	GalR3 antag	NR1D1 mod conf	others
CC(C)C[C@@H](CO)N1Cc2nnn(Cc3ccccc3)c2-c2ccccc2S1(=O)=O	·	2.2	·	·	·	·
COc1ccc(C2=NN(C(=O)CSc3ncccn3)C(c3cccc(OC)c3OC)C2)cc1 (stereo unspecified)	0.1	38.9*	-4.0	-0.1	-5.7	33.0*	RORg counter=>40
CC(=O)N1c2ccc(S(=O)(=O)N3CCC(C(=O)Nc4ccccn4)CC3)cc2CC1C (stereo unspecified)	-0.1	-4.3	0.0	5.9	-6.8	·
Cc1ccc(S(=O)(=O)Nc2cc(C(=O)O)ccc2N2CCC(C)CC2)cc1C	·	11.3	·	·	·	·
COc1ccccc1N(C(=O)c1snc(C(N)=O)c1N)C(C(=O)NC1CCCC1)c1ccc(N(C)C)cc1 (stereo unspecified)	0.3	36.2*	-1.7	-29.5	-8.3	10.4
O=c1[nH]c(-c2ccccc2F)nc2c1sc(=S)n2Cc1ccccc1	0.5	23.6*	-3.0	-2.4	0.5	2.4
Nc1c(Cl)ncnc1NCCO	-0.7	-9.2	-0.7	1.9	-2.4	·
COc1ccc(C(=O)Nc2nc3ccccc3s2)cc1	3.6	1.0	-1.4	-144.4	-6.4	·
Cc1cccc(NC(=O)CSc2nnc(-c3cc(C)n(-c4ccccc4)c3C)o2)c1C	1.0	2.6	-1.8	-20.9	-2.6	·
COC(=O)[C@]12C[C@H](CC(=O)NCc3ccc(C)o3)C(=O)N(Cc3ccc(Cl)cc3Cl)C1=C[C@H](COCc1ccccc1)O[C@@H]2C	·	1.5	·	·	·	·
Cc1cc2c(cc(C(=O)OC(C)C(=O)NCc3ccccc3)n2C)o1 (stereo unspecified)	·	26.3*	-1.3	-13.2	-5.3	17.5*
COC(=O)[C@]12C[C@H](CC(=O)NCCc3ccccc3OC)C(=O)N(Cc3ccc(Cl)cc3Cl)C1=C[C@H](C(C)(C)C)O[C@@H]2C	·	-0.6	·	·	·	·
COC(=O)c1sc(NC(=S)NC(=O)c2cc(OC)c(OC)c(OC)c2)nc1C	1.9	56.9*	-1.5	-6.6	-6.1	0.8
COc1ccc(C(=O)CSc2cc(C)nc(SCC(=O)c3ccc(C)cc3)n2)cc1	2.4	26.8*	-1.1	9.6	-4.0	9.7
CC(=O)CC[C@H]1CC[C@]2(CCCN(C(=O)C(C)(C)C)C2)O1	·	6.6	·	·	·	·
Cc1occc1-c1nnc(SCC(=O)Nc2ccc3ncccc3c2)n1-c1ccccc1	·	4.1	·	·	·	·
O=c1[nH]c(Cc2ccc(F)cc2)nc2scc(-c3ccc(F)cc3)c12	-2.5	35.2*	0.0	-44.2	-6.6	35.9*	RORg counter=>40
Clc1ccc(CSc2nnc(-c3cccs3)o2)cc1Cl	·	-1.5	·	·	·	·
CC(C)N(Cc1cn(Cc2ccccc2)nn1)S(=O)(=O)c1ccccc1Br	·	-3.6	·	·	·	·
Cc1ccc(C2CC(c3cccs3)=NN2C(=O)CSc2nc(=O)n3cc(C)ccc3n2)cc1 (stereo unspecified)	-2.3	26.7*	-0.1	-39.3	-4.4	18.3*
Cc1[nH]c2ccccc2c1/C=N/NC(=O)c1cccc([N+](=O)[O-])c1	-2.3	-4.8	-0.4	-0.5	4.2	·
O=C(CNS(=O)(=O)c1ccc(F)cc1)N1CCN(c2ccccn2)CC1	·	-2.5	·	·	·	·
Nc1ccc2nc3c(=O)n(CCc4ccccc4)c(=O)[nH]c3nc2c1	-4.7	71.8*	-6.0	-10.4	-6.2	63.8*	RORg counter=i
Nc1ccc2ccccc2c1N=Nc1ccccc1	·	23.1*	-3.4	-24.2	-5.8	27.1*
CN(C)/C=C/c1oc2ccc(O)cc2c1[N+](=O)[O-]	-12.2	37.1*	-26.9	-38.8	2.2	17.2
CCCNC(=O)N1[C@@H](CO)[C@H](c2ccc(C3=CCCC3)cc2)[C@@H]1CN(CC)S(=O)(=O)c1ccccc1[N+](=O)[O-]	·	1.8	·	·	·	·
COc1ccc(CNC(=O)COC(=O)c2cc(-c3ccc(Cl)s3)nc3ccccc23)cc1	4.0	120.7*	5.6	-19.0	1.8	60.9*
COc1cc(C(=O)Nc2cccc(-c3nc4cc(C)ccc4o3)c2)cc(OC)c1OC	-0.8	61.1*	0.6	-14.4	1.8	54.4*	RORg counter=>40
COc1ccc(-c2cc(C(=O)OCC(=O)Nc3cc(C)on3)c3ccccc3n2)cc1OC	5.5	20.6*	-0.5	-25.0	3.6	-4.5
